Compound activity as filed in PubChem.
Sampled rows, rich in hits. Any-hit rate of the full collection: about 2.8%.
NPY-Y2 PAM-ag: potentiates or activates human NPY-Y2 receptor. P49146. cells expressing NPY-Y2, potentiator/agonist read-out. activation, % at 3.6 µM. hit rate 0.45% among 220,000; in the data active = activation above about 27%;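 also: cells stimulated with NPY near EC25 plus isoproterenol at EC100; 0% = vehicle plus submaximal agonist and 100% = vehicle plus saturating agonist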
Target sequence (P49146 whole entry, looked up): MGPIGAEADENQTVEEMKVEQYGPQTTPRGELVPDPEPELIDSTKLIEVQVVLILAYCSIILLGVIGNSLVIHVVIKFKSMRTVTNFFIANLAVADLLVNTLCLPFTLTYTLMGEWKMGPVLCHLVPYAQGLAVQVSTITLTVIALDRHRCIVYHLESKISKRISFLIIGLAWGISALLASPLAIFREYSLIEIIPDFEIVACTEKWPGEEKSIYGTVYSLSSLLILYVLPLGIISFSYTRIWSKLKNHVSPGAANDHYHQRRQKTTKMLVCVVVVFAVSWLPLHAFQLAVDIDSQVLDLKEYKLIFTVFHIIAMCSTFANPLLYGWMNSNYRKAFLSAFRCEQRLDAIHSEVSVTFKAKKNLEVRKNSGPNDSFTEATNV
Measles CPE: protection of cells from measles virus; AID 841; hit rate 1.5% among 140,000; protection (pct of control), % at 4 µM; Measles virus-infected cells, CPE protection, absorbance; in the data active = protection mostly above about 24%, no sharp cut-off; inactive = mostly below about 26%
NPY-Y2 antag: antagonists of human neuropeptide Y receptor Y2 | P49146 | inhibition, % at 2.7 µM | hit rate 0.99% among 140,000 | NPY-Y2 expressing cells, antagonist mode;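 also: 0% = vehicle with agonist challenge and 100% = reference antagonist with challenge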
NPY-Y1 antag: NPY-Y1 (human) receptor antagonism; P25929; HEK293-CNG Y1 cells, membrane potential fluorescence; NPY at EC95, then isoproterenol; inhibition, % at 3.6 µM; hit rate 1% among 200,000; AID 1040;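 active = inhibition above the campaign mean inhibition of all tested compounds plus 3 SD, cut at about 20% in these data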;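 also: 0% = DMSO wells given NPY plus isoproterenol and 100% = isoproterenol alone without NPY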
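Test system: HEK293 cells co-expressing NPY Y1 receptor and cyclic-nucleotide gated channel; Also added: NPY (25 nM), isoproterenol (1 µM), Ro 20-1724 (25 µM); Compound dosing: one concentration, 3.6 µM, in 0.4% DMSO; Timing: dye 3 h, compound 60 min room temperature, stimulation 45 min; Technique: Membrane-potential fluorescent dye readout.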
MDM2 E3 inh: blocks human Mdm2 ubiquitin ligase activity | signal enhancement, % at 5 µM | hit rate 0.11% among 210,000 | cell-based MDM2 ubiquitination luciferase reporter, 2 h; 0 = plate control, 100 = twice control, blank-subtracted;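 active = signal enhancement of 30% or more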;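 also: luminescence tracks abundance of the self-degrading MDM2-luciferase fusion protein; higher signal means inhibition of MDM2 E3 ligase activity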
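Timing – 2 h compound exposure at 37 °C · Assay system – mammalian cells stably expressing self-ubiquitinating, self-degrading MDM2 E3–luciferase fusion · Amount – 2000 cells seeded into each well · Measure – % luminescence enhancement versus blank-corrected plate control mean · Measured by – SteadyLite luminescence, 15 min reagent step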
NPY1 pot ag: human NPY-Y1 potentiation or agonism, primary screen; P25929; NPY-Y1 expressing cells, potentiator/agonist activation; activation, % at 3.6 µM; hit rate 0.37% among 220,000; AID 1304; in the data active = activation above about 33%, passing the limit was not always enough;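 also: cells stimulated with NPY at EC10 then isoproterenol at EC100; 0% = low agonist plus stimulus and 100% = saturating agonist plus stimulus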
NPY-Y1 ant conf: confirmation of human neuropeptide Y receptor Y1 antagonists; shares compounds with NPY-Y1 antag; HEK293-CNG NPY-Y1, membrane potential fluorescence, cAMP; NPY challenge against isoproterenol-raised cAMP; inhibition, % at 3.6 µM; hit rate 21% among 1,200; AID 1254; in the data active = inhibition above about 20%;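 also: 0% = vehicle with agonist plus stimulus and 100% = stimulus alone without agonist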
NPY-Y2 antag ct: antagonizes human NPY-Y2, counter-screen to NPY-Y1 antagonists. shares compounds with NPY-Y1 antag. HEK293 NPY-Y2 CNG membrane potential fluorescence, antagonism; cells given NPY, then isoproterenol. inhibition, % at 3.6 µM. hit rate 28% among 1,200;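 also: 0% = DMSO with agonist challenge and 100% = reference antagonist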
Starred values were filed as active, the others as inactive; . = no result given; ! = a repeat was not active. Rule as the data show it, unless noted: active = inhibition above about 17%; inactive = the rest.

SMILES	NPY-Y2 PAM-ag	Measles CPE	NPY-Y2 antag	NPY-Y1 antag	MDM2 E3 inh	NPY1 pot ag	NPY-Y1 ant conf	NPY-Y2 antag ct
Cc1ccc(CNC(=O)C2CC(=O)N(c3ccc(OCC(=O)N4CCCC4)cc3)C2)cc1 (stereo unspecified)	-5	15	0	-1	2	-9	.	.
Cn1c(=O)cc(SCC(=O)NCCCN2CCN(c3ccccc3F)CC2)c2ccccc21	-4	12	11	21*	-3	-22	6	2
Cc1cc(N2CCN(C(c3ccccc3)c3ccccc3)CC2)n2ncnc2n1	1	29	4	-4	-13	1	.	.
COc1ccc(C(C(=O)NC2CCCC2)N(CC2CCCO2)C(=O)Cc2cccs2)cc1OC (stereo unspecified)	3	.	.	4	-3	-2	.	.
CCn1ncc(Br)c1C(=O)Nc1ccccc1C(=O)OC	-17	.	2	0	.	-27	.	.
COc1ccc(CCN(Cc2ccccn2)C(=S)Nc2ccccc2Cl)cc1OC	-3	.	.	28*	14	-8	18	8
O=C(c1ccc(Br)o1)N(Cc1ccccc1)Cc1ccccc1	-16	23	14	20*	.	-14	7	5
Cc1ccc(-c2nn(C)c(=O)c3ccccc23)cc1CNC(=O)NC1CCCCC1	-4	.	.	.	-2	-16	.	.
Cc1ccc(-c2cc(C(F)(F)F)n3ncc(C(=O)O)c3n2)cc1	-10	5	2	21*	.	-2	2	3
CCN1CCN(c2nc(-c3ccccc3)nc3ccccc23)CC1	1	12	5	21*	1	-36	10	6
O=C1CCc2cc(OCCCCc3nnnn3C3CCCCC3)ccc2N1	-21	2	7	43*!	.	-70	26*	46*
CC(C)C(=O)N1CCN(c2ccccc2NC(=O)c2ccc(C#N)cc2F)CC1	-14	.	.	42*	-20	-15	19	12
O=C(NCc1cccs1)C1CC(c2ccc(Cl)c(Cl)c2)=NO1 (stereo unspecified)	-35	.	.	24*	2	-18	18	29*
COCCCNC(=O)[C@H](CSCc1ccccc1)N1Cc2ccccc2C1=O	-15	.	.	.	.	-5	.	.
COc1ccc(C2N(c3ccc(Cl)cc3)N=C(C(C)=O)N(C)N2C(C)=O)cc1 (stereo unspecified)	11	.	.	29*	-4	16	20*	9
CC1CC1C(=O)Nc1nc(-c2ccc(Cl)s2)cs1 (stereo unspecified)	-2	.	.	25*	1	8	8	7
COC(=O)[C@@]1(Cc2ccc(OC)cc2)[C@H]2c3cc(C(=O)N4CCCC4)n(Cc4ccc(OC)c(OC)c4)c3C[C@H]2CN1C(=O)c1ccccc1	-9	28	12	10	.	-23	.	.
S=c1[nH]nc(-c2cccc(Br)c2)o1	-34	15	13	24*	-10	-32	11	11
CCOC(=O)C1CCN(S(=O)(=O)c2ccc(OC)c(Cl)c2)CC1	1	.	.	-4	-6	9	.	.
Cn1c(CNS(=O)(=O)c2ccc(Cl)cc2)n[nH]c1=S	-8	5	1	5	-4	-17	.	.
Cc1cccc2sc(N(CCCN(C)C)C(=O)c3sc4ccccc4c3Cl)nc12	-17	5	5	8	-7	-20	.	.
O=C(CSc1ccc2c(c1)OCCO2)NCCc1ccc(Cl)cc1Cl	-21	17	12	20*	-12	-44	8	7
Cc1nc2nc(C)c(CCC(=O)N3CCc4ccccc43)c(C)n2n1	-15	6	0	-2	5	6	.	.
O=c1oc(-c2ccco2)nc2c1cnn2-c1ccccc1	18	4	3	5	-4	-3	.	.
COc1ccc(C(=O)CSc2nnc(CNC(=O)c3ccc(OC)c(OC)c3)n2C)cc1	7	3	1	-5	-12	2	.	.
SMILES	NPY-Y2 PAM-ag	Measles CPE	NPY-Y2 antag	NPY-Y1 antag	MDM2 E3 inh	NPY1 pot ag	NPY-Y1 ant conf	NPY-Y2 antag ct
Cc1cccc(C)c1OCC(O)CNC(C)C (stereo unspecified)	-8	12	5	6	3	-47	.	.
Cc1ccc(C(C)C)c(OCc2nn(CC(=O)c3ccc(OC(F)F)cc3)c3[n+]2CCCCC3)c1	-11	.	.	31*	-24	-21	20	16
CCCn1c(CN(C)Cc2ccccc2)nc2c1c(=O)n(C)c(=O)n2C	0	6	7	2	-12	2	.	.
O=C(O)c1cc2c(ccc3ccccc32)o1	-21	16	14	32*	-14	-30	13	15
Cc1[nH]c(=O)c(C#N)cc1-c1ccccc1	-37	38	15	26*	-13	-43	20*	38*
O=C(N/N=C/c1ccc(Br)s1)c1c[nH]c2ccccc12	-6	7	3	20*	5	8	0	0
O=C(COc1ccc2ccccc2c1)NCCc1ccc2c(c1)OCCO2	-10	25	16	25*	-9	-52	17	11
O=C(Nc1ncc(S(=O)(=O)c2ccc([N+](=O)[O-])cc2)s1)c1cccnc1	7	.	.	.	-4	9	.	.
CN(C)CCNS(=O)(=O)c1ccc(N2CCN(c3ccc(F)cc3)CC2)c([N+](=O)[O-])c1	24	15	-1	-3	-9	-1	.	.
COc1cccc(NC(=O)CCC(=O)Nc2cccc(OC)c2)c1	-2	16	-1	1	0	2	.	.
COc1ccc(OCC(O)CN2CCN(c3ccccc3)CC2)cc1 (stereo unspecified)	-10	.	.	8	0	-7	.	.
CCOC(=O)c1c(NC(=O)CSc2nnc(C)s2)sc2c1CCC(CC)C2 (stereo unspecified)	-23	25	10	34*	-2	-58	15	18*
CCOCCCNS(=O)(=O)c1ccc(NC(=O)Cc2c(F)cccc2Cl)cc1	-1	.	.	6	-13	-2	.	.
c1ccc(C2=Nn3c(nnc3-c3n[nH]c4c3CCC4)SC2)cc1	-14	8	-3	9	-12	-31	.	.
COc1ccccc1N(C)S(=O)(=O)c1ccc(C(=O)OCC(=O)NCCC2=CCCCC2)cc1	-2	6	2	1	8	26	.	.
COc1ccc(-c2c[n+](CC(=O)OC3CC(C)CCC3C(C)C)c3n2CCC3)cc1 (stereo unspecified)	-7	.	.	75*	-26	-47	61*	35*
CC(C)CC(C(=O)NC1CCCC1)N(Cc1cccs1)C(=O)c1snc(C(N)=O)c1N (stereo unspecified)	-16	16	6	21*	.	-35	9	7
COc1ccc(C2=NOC(C(=O)NCc3ccccc3)C2)cc1 (stereo unspecified)	-12	3	8	29*	7	-18	13	19*
CCCCCCCCNc1ncnc2ccccc12	3	40	14	19	-23	0	.	.
